Data on 6 molecules can be found in ChEMBL document CHEMBL1145984 (J Med Chem, 2003).

The Ki is the dissociation constant of the complex between target and ligand, obtained from inhibition or displacement. A lower Ki goes with tighter binding.

The target in this experiment is T1, Aminopeptidase N (Sus scrofa, UniProt P15145).
T1 sequence (P15145 whole entry): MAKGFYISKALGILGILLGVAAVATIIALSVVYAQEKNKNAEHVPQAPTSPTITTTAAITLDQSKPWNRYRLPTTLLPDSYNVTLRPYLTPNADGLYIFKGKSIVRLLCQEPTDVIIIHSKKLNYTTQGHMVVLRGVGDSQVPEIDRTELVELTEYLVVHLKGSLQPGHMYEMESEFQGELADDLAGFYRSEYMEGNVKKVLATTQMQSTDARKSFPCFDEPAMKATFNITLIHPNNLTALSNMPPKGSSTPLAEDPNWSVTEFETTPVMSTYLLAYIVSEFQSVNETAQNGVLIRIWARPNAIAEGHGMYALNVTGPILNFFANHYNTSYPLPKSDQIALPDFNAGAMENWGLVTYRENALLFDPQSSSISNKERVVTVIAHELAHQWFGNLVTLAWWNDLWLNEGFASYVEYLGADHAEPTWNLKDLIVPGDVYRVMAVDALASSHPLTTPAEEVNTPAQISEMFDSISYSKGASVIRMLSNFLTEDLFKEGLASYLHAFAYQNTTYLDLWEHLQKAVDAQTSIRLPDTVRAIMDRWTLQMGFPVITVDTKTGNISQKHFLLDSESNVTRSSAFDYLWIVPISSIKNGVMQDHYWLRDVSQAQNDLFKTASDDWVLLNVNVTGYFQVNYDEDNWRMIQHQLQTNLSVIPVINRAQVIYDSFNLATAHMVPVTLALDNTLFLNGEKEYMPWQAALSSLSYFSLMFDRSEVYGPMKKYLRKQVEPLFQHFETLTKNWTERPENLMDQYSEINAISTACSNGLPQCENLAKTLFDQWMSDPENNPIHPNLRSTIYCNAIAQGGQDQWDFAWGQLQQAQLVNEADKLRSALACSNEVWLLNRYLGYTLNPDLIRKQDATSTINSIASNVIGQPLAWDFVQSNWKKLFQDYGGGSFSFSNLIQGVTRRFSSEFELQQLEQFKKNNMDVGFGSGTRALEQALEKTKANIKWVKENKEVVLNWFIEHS
As to the kind of experiment: Binding affinity towards aminopeptidase N (APN) from pig kidney. The procedure, abridged: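 Porcine kidney APN (lyophilized, diluted in 50 mM potassium phosphate pH 7.2; 4 µg/mL final), inhibitor preincubated 60 min at room temperature, inhibitor solutions adjusted to pH 7.5. L-leucine p-nitroanilide 0.05–0.6 mM final starts reaction; A405 followed 10 min at 25 °C. Ki from Lineweaver-Burk plots of initial linear velocities, 3–4 inhibitor concentrations, each measured twice.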
`CC(C)CC(CP(=O)(O)C(N)CCc1ccccc1)C(=O)O` (stereo unspecified) gave a Ki of 1010 nM.
Take `NC(CCc1ccccc1)P(=O)(O)CC(Cc1ccccc1)C(=O)O` (stereo unspecified): the Ki is 276 nM.
Molecule `CC(C)CC(N)P(=O)(O)CCC(=O)O` (stereo unspecified) displayed a Ki of 1410 nM.
For the molecule `NC(CCc1ccccc1)P(=O)(O)CC(Cc1ccc(O)cc1)C(=O)O` (stereo unspecified), the inhibitory constant (Ki) worked out at 36 nM.
`CC(C)CC(N)P(=O)(O)O` (stereo unspecified): the inhibitory constant (Ki) is 55000 nM.
`CC(C)CC(CP(=O)(O)C(N)CC(C)C)C(=O)O` (stereo in doubt; 27) came in with a Ki of 1020 nM.
